eIF2B yeast act: GCN4-lacZ reporter reduction in eIF2B-epsilon mutant yeast, primary screen, S. cerevisiae, eIF2B-epsilon R284H, Beta-Glo luminescence; hit rate 0.91% among 27,000; inhibition, % at 25 µM (by protocol);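 active means mutant luminescence inhibited past about 50% while wild type luminescence and mutant growth stay under set limits, limit read from the data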
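Assay system: yeast eIF2B-epsilon R284H mutant carrying GCN4–beta-galactosidase fusion / Buffer or medium: YPD / Incubation: 16 h growth with compound at 30 °C, 90 min Beta-Glo step / Detection: Beta-Glo luminescence after Z-buffer lysis, growth by 595 nm absorbance / Read-out: % inhibition of reporter signal and growth versus controls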
Yeast tox: yeast growth toxicity, wild-type and mutant, primary screen, cytotoxicity control for eIF2B function restoration project, wild-type and eIF2Bepsilon R284H mutant, A595. AID 685, 2007. growth inhibition, % at 25 µM (by protocol). hit rate 0.3% among 30,000. S. cerevisiae wild-type growth, A595 turbidity, 16 h;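 active means mutant and wild-type yeast strains alike exhibit over 30% growth inhibition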;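 further: 0% = untreated cell controls and 100% = YPD media blanks without cells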
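Schedule: 16 h growth with compound, 30 °C. System: yeast, wild-type or eIF2Bepsilon-R284H mutant. Doses: one dose, 25 µM compound[…]. Buffer or medium: YPD. Signal: turbidity measured as absorbance at 595 nm. Read-out basis: growth inhibition (%) versus cell controls and blanks.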
* = called active by the depositor; · = no result given; ! = not confirmed by another sample. This is a sample that favours compounds with a hit; in the whole collection about 1.1% have one here.

SMILES | eIF2B yeast act | Yeast tox
N/C(Cc1ccc([N+](=O)[O-])cc1)=N\OC(=O)c1ccc([N+](=O)[O-])cc1 | 16 | 5
COc1ccc(CC(=O)Nc2ccc(N3CCN(c4ccc(OC)cc4)CC3)c(C#N)c2)cc1 | 53* | -26
Cc1noc(C)c1C(=O)Nc1ccc2c(c1)CCC2 | 65* | ·
COc1cc(S(=O)(=O)N(Cc2cccnc2)Cc2ccco2)ccc1-n1cnnn1 | 53* | 5
O=C(OCC(=O)N1CCc2ccccc21)c1ccc(Cl)nc1 | · | 15
CCOC(=O)c1oc2nc(CC(C)C)c3c(c2c1N)CCC3 | 29 | -17
N#C/C(=C/c1ccc(N2CCCCC2)o1)c1cccc(F)c1 | · | 13
COc1ccc(OCC(=O)Nc2ccc(N3CCOCC3)cc2)cc1 | 21 | 6
CC(=O)/C=C(\C)Nc1ccc(-c2cnc(-c3ccccc3)o2)cc1 | 70* | -21
COc1ccc(C2=CC(c3sccc3C)n3nnnc3N2)cc1 (stereo not drawn) | 56* | 14
O=C(Nc1ccc2c(c1)CCC2)C1CCCO1 (stereo not drawn) | 21 | 5
CC(C)(C)c1ccc(-c2nnc(SCCN3C(=O)c4ccccc4C3=O)o2)cc1 | 15 | 23
O=C(Cc1ccccc1)N[C@H](c1ccccc1)P(=O)(O)CO | · | 14
Clc1ccc(-c2nn3c(-c4cccc(Cl)c4)nnc3s2)cc1 | 3 | -36
Nc1ccccc1N1CCN(C(=O)c2ccccc2)CC1 | 10 | 9
Cc1nnc(SCC(=O)Nc2nccs2)[nH]c1=O | 2 | -8
Cc1cc(C)n(-c2nc3c(c(=O)n(C)c(=O)n3C)n2CC(O)COc2ccccc2C)n1 (stereo not drawn) | 27 | 4
CSc1nc(C)cc(NC(N)=O)n1 | 15 | ·
CCOc1ccc(-c2[nH]ncc2Oc2ccccc2OC)c(O)c1 | 8 | 32
Nc1ccc2nc(-c3ccccc3)sc2c1 | 72* | 20
O=c1c(Cl)c(N2CCCCC2)cnn1-c1nc2ccccc2[nH]1 | 73* | -4
Cc1cc(/C=N/n2cnnc2)c(C)n1-c1ccccc1 | · | 13
Fc1ccc(SCCc2ccncc2)cc1 | · | 59*!
CC(C)OC(=O)CSc1nc2ccccc2s1 | · | -12
O=C(CCS(=O)NCc1ccccc1)NCc1ccccc1 (stereo not drawn) | 10 | 1
SMILES | eIF2B yeast act | Yeast tox
COc1ccc(OC)c(NC(=O)Nc2ccc(Cl)cc2)c1 | · | 31
O=C(C1CCCN(Cc2ccccc2)C1)N1CCCCC1 (stereo not drawn) | 12 | 10
COc1ccc(S(=O)(=O)Nc2ccc(C)cc2)cc1OC | 27 | -9
COc1ccc(C(=O)OC(COc2ccccc2)Cn2ccnc2)cc1 (stereo not drawn) | 76 | 68*
C1CCc2c(nc3nnnn3c2NC2CCCC2)C1 | 16 | -9
CCOC(=O)c1ccc(NS(=O)(=O)CC)cc1 | · | 7
CNC(=O)CN(C#N)c1nc(N(C)C)nc(N(C)C)n1 | -18 | ·
CCOC(=O)c1c(NC(C)=O)no[n+]1[O-] | 20 | 7
CN(C)c1ccc(C(CC(=O)O)NC(=O)c2ccc(Cl)cc2)cc1 (stereo not drawn) | -21 | 4
O=C(c1ccccc1)N1CCc2ccccc21 | 12 | 27
CN1C(=O)NC(c2ccccc2)C2=C1CN(c1cccc(C(F)(F)F)c1)C2=O (stereo not drawn) | 52* | 1
CCOC(=O)Cn1c(=O)c(-c2ccccc2NCc2ccccc2)nc2ccccc21 | 58* | -30
CC(NS(=O)(=O)c1ccc(CCC(=O)NCc2cccnc2)cc1)c1ccccc1 (stereo not drawn) | 21 | 8
CCCCNC(=O)CN1C(=O)NC2(CCCc3ccccc32)C1=O (stereo not drawn) | · | 8
CCC(=O)N1CCc2cc(S(=O)(=O)NC(C(=O)NCc3ccc(F)cc3)C(C)C)ccc21 (stereo not drawn) | 27 | 2
Cc1cccnc1Nc1nc(-c2ccc(O)cc2)cs1 | · | 36*
Cc1cccc(-c2nnc(NC(=O)c3ccc(Cl)cc3)o2)c1 | 17 | 57*
Cc1ccc2nc(/C(C#N)=C\c3ccc(N4CCOCC4)o3)[nH]c2c1 | 65* | ·
Cn1c(=O)c2c(nc(Oc3ccc4c(c3)OCO4)n2Cc2ccc(Br)cc2)n(C)c1=O | 57* | -42
